Among the data in ChEMBL document CHEMBL1122498, “Improved delivery through biological membranes. 11. A redox chemical drug-delivery system and its use for brain-specific delivery of phenylethylamine” (1983) are Activity and T1/2 values, retold here.

Holding throughout (assay type): functional
For experiment [1], the species on record is Homo sapiens. As to the kind of experiment: In vitro facile oxidative conversion to the corresponding quaternary derivative 5a in heparinized human whole blood.
The species entered for experiment [2] is Homo sapiens. The experiment in a line: In vitro facile oxidative conversion to the corresponding quaternary derivative 5a in fresh human plasma. In a few lines:
(§1)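 Dihydro derivative in methanol (0.2 mL of 6.25 × 10⁻⁴ M) diluted to 10 mL with 20% fresh human plasma in phosphate buffer pH 7.4. Held at 37 °C with UV scans 400–250 nm every 10 min for 2 h against a plasma/methanol reference. Oxidation to the pyridinium salt followed by loss at ~350 nm and gain at 262 nm. First-order k and t1/2 derived.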

The species named for experiment [3] is Homo sapiens. As to the kind of experiment: Half life during the site specific conversion to the quaternary derivative 5a in fresh human plasma was determined. The procedure, abridged: as §1
The species entered for experiment [4] is Homo sapiens. As to the kind of experiment: Half life during the site specific conversion to the quaternary derivative 5a in heparinized human whole blood was determined.
The species entered for experiment [5] is Rattus norvegicus. The experiment in a line: In vitro facile oxidative conversion to the corresponding quaternary derivative 5a in rat brain homogenate. The procedure, abridged: (§2)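 Rat brain (2.0 g) homogenized in 10 mL phosphate buffer pH 7.4, centrifuged, heated 50 °C for 5 min, recentrifuged, and diluted to 100 mL (2%). To 10 mL was added 0.2 mL of 6.25 × 10⁻⁴ M methanolic dihydro derivative. First-order k and t1/2 derived.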

For experiment [6], the species on record is Rattus norvegicus. The experiment in a line: In vitro facile oxidative conversion to the corresponding quaternary derivative 5a in rat liver homogenate. The procedure, abridged:
(§3)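 Sprague-Dawley rat liver (5.0 g) homogenized in 50 mL phosphate buffer pH 7.4, centrifuged, heated 50 °C for 5 min, recentrifuged, and diluted to 250 mL (2%). Dihydro derivative (0.2 mL of 6.25 × 10⁻⁴ M in methanol) diluted to 10 mL with homogenate. UV scans at 37 °C from 400 to 250 nm every 5 min for 1 h against a homogenate/methanol reference. First-order k and t1/2 derived.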

For experiment [7], the species on record is Rattus norvegicus. The experiment in a line: Half life during the site specific conversion to the quaternary derivative 5a in rat liver homogenate was determined. In a few lines:
as §3

The species entered for experiment [8] is Rattus norvegicus. As to the kind of experiment: Half life during the site specific conversion to the quaternary derivative 5a in rat brain homogenate was determined. In a few lines:
as §2

Take `O=C(NCCc1ccccc1)C1=CN(Cc2ccccc2)C=CC1`: the Activity in the experiment filed under Homo sapiens [1] is 4.74 10e-4 K s-1; in the experiment listed under Homo sapiens [2] it was 0.74 10e-4 K s-1; in the experiment filed under Rattus norvegicus [5] it was 2.1 10e-4 K s-1; in the experiment listed under Rattus norvegicus [6], 7.5 10e-4 K s-1. Further, the T1/2 in the experiment listed under Homo sapiens [3] was found to be 2.6 h; in the experiment filed under Homo sapiens [4] it was 24.4 min; in the experiment listed under Rattus norvegicus [7], 15.3 min; in the experiment listed under Rattus norvegicus [8] it was 0.917 h.
Consider `CN1C=CCC(C(=O)NCCc2ccccc2)=C1`, for which the Activity in the experiment listed under Homo sapiens [1] is 8.4 10e-4 K s-1; in the experiment filed under Homo sapiens [2], 1.8 10e-4 K s-1; in the experiment filed under Rattus norvegicus [5], 4.12 10e-4 K s-1; in the experiment filed under Rattus norvegicus [6] it was 8.13 10e-4 K s-1. Moreover, the T1/2 in the experiment listed under Homo sapiens [3] stood at 1.07 h; in the experiment listed under Homo sapiens [4], 13.7 min; in the experiment filed under Rattus norvegicus [7], 14.4 min; in the experiment listed under Rattus norvegicus [8], 0.47 h.
In the case of `CCOC(=O)C1=CN(C)C=C(C(=O)NCCc2ccccc2)C1`, the Activity is 1.13 10e-4 K s-1 in the experiment listed under Homo sapiens [1] and 0.174 10e-4 K s-1 in the experiment listed under Rattus norvegicus [5]. Moreover, the T1/2 was 70.2 min in the experiment filed under Homo sapiens [4] and 11.1 h in the experiment filed under Rattus norvegicus [8].
On to `CN1C=C(C(=O)NCCc2ccccc2)CC(C(=O)NCCc2ccccc2)=C1`, for which the Activity in the experiment filed under Homo sapiens [1] was 0.494 10e-4 K s-1; in the experiment filed under Rattus norvegicus [5], 0.084 10e-4 K s-1. For the same compound, the T1/2 in the experiment listed under Homo sapiens [4] was found to be 234 min; in the experiment listed under Rattus norvegicus [8], 22.9 h.
